Consider 16 molecules from ChEMBL document CHEMBL4431336, “Ligand-based virtual screen for the discovery of novel M5 inhibitor chemotypes” (Bioorg Med Chem Lett, 2016).

Active and inactive are the calls of the source. The calls are words filed in the database; no cut-off is given here.

Assay [1] concerns the target T1, Muscarinic acetylcholine receptor M5 (Homo sapiens) (UniProt P08912).
T1 sequence (whole entry): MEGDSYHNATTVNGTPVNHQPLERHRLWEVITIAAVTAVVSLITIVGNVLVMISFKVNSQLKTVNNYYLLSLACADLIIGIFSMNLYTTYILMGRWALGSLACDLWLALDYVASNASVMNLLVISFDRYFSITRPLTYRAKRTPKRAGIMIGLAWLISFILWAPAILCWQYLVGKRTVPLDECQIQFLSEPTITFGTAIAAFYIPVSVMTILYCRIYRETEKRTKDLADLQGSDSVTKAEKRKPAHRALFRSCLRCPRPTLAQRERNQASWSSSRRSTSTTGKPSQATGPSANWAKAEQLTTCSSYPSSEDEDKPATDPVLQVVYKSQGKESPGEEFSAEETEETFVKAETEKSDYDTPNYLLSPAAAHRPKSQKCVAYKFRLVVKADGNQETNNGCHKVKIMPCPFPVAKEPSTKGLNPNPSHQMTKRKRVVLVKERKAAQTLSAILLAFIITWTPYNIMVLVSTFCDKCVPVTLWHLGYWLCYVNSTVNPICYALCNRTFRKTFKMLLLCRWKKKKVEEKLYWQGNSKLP
Put plainly: Antagonist activity at human muscarinic M5 receptor assessed as inhibition of acetylcholine-induced calcium response at 10 uM. Type of assay: functional. The essentials:
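Single-point functional assay in hM5 cells challenged with an EC80 of ACh, compound at 10 μM. Result is % inhibition, averaged from three determinations.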

Assay [2] has as its target T2, Muscarinic acetylcholine receptor M5 (Homo sapiens, UniProt P08912).
T2 sequence (P08912 whole entry): T1 sequence (whole entry)
As to the kind of experiment: Antagonist activity at human muscarinic M5 receptor assessed as inhibition of acetylcholine-induced calcium response. In kind it is functional. The essentials:
(§1)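 Concentration–response curves (10-point) run in cells expressing human M1, M2, M3, M4 or M5 receptors, n=3. IC50 comes from the curves, with pIC50 also reported. The residual ACh response at 30 μM is given as % ACh min (mean±SEM).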

Assay [3] addresses T1, Muscarinic acetylcholine receptor M5 (Homo sapiens). As to the kind of experiment: Antagonist activity at human muscarinic M5 receptor assessed as inhibition of acetylcholine-induced calcium response at 30 uM. Type of assay: functional. The method, boiled down:
as §1

In assay [4] the target is T3, Muscarinic acetylcholine receptor M4 (Homo sapiens, UniProt P08173).
T3 sequence (P08173 whole entry): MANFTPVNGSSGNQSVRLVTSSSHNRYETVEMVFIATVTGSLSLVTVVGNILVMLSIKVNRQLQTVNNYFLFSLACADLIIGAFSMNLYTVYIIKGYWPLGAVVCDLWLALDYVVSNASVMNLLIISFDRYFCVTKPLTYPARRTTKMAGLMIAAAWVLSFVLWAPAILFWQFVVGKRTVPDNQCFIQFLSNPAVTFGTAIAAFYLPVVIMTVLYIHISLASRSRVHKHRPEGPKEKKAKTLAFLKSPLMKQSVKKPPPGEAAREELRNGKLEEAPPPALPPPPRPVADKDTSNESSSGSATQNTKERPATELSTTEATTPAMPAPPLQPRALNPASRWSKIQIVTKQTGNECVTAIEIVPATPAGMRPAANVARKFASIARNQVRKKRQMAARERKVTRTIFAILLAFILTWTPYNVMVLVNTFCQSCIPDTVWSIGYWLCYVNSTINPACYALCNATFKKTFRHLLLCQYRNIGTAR
As to the kind of experiment: Antagonist activity at human muscarinic M4 receptor assessed as inhibition of acetylcholine-induced calcium response. In kind it is functional. The method, boiled down: as §1

In assay [5] the target is T4, Muscarinic acetylcholine receptor M1 (Homo sapiens, UniProt P11229).
T4 sequence (P11229 whole entry): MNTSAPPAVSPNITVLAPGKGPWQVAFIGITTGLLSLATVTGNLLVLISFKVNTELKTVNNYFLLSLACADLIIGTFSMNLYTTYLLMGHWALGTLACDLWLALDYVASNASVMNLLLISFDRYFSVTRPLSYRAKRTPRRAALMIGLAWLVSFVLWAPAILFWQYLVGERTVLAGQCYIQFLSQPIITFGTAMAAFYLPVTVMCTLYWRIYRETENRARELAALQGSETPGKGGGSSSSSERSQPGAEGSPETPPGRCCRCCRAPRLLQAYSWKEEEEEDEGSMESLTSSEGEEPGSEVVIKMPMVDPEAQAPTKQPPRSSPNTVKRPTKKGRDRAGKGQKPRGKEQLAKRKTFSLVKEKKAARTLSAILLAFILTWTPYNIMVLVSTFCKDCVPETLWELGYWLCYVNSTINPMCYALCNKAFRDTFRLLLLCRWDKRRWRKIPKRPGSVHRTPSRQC
As to the kind of experiment: Antagonist activity at human muscarinic M1 receptor assessed as inhibition of acetylcholine-induced calcium response. In kind it is functional. The method, boiled down: as §1

Assay [6] addresses T5, Muscarinic acetylcholine receptor M3 (Homo sapiens, UniProt P20309). As to the kind of experiment: Antagonist activity at human muscarinic M3 receptor assessed as inhibition of acetylcholine-induced calcium response. Type of assay: functional. The method, boiled down:
as §1
Target sequence in this assay (P20309 whole entry): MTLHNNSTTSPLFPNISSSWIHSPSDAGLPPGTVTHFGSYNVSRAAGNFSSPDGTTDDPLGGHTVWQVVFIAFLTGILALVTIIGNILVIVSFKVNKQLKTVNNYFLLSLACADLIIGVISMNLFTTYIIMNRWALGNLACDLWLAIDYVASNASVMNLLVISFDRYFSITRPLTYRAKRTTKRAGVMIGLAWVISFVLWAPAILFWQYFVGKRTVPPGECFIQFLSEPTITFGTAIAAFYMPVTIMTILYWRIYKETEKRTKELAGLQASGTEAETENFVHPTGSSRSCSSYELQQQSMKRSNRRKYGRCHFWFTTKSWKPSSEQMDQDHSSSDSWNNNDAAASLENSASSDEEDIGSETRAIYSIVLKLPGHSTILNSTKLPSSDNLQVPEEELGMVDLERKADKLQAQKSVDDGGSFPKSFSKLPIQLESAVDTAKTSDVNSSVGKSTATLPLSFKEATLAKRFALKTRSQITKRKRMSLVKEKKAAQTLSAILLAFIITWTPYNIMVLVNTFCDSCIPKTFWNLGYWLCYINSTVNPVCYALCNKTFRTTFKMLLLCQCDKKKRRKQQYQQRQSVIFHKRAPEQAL

Assay [7] concerns the target T6, Muscarinic acetylcholine receptor M2 (Homo sapiens, UniProt P08172).
T6 sequence (P08172 whole entry): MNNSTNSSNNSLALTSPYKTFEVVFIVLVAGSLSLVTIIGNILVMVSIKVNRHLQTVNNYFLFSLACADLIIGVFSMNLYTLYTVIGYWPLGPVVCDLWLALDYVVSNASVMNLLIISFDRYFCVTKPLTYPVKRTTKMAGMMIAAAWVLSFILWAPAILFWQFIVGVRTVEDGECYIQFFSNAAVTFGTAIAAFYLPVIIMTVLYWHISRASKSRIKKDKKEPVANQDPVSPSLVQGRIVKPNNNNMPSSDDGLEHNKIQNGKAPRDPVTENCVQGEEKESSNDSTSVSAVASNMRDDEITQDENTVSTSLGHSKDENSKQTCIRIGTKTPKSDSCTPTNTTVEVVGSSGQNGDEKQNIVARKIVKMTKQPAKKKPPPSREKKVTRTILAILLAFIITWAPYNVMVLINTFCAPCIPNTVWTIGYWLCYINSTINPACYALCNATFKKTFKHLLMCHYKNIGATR
As to the kind of experiment: Antagonist activity at human muscarinic M2 receptor assessed as inhibition of acetylcholine-induced calcium response. In kind it is functional. The essentials:
as §1

Assay [8] concerns the target T7, Muscarinic acetylcholine receptor M1 (Homo sapiens) (UniProt P11229).
T7 sequence (whole entry): T4 sequence (P11229 whole entry)
Put plainly: Antagonist activity at human muscarinic M1 receptor assessed as minimum acetylcholine-induced calcium response at 30 uM. On the set-up: scale not given: the % may be the effect or the level left. Type of assay: functional. The essentials: as §1

Assay [9] deals with T1, Muscarinic acetylcholine receptor M5 (Homo sapiens). As to the kind of experiment: Antagonist activity at human muscarinic M5 receptor assessed as minimum acetylcholine-induced calcium response at 10 uM. In kind it is functional. Also noted: scale not given: the % may be the effect or the level left.
For assay [10] the target is unchanged. Put plainly: Antagonist activity at human muscarinic M5 receptor assessed as minimum acetylcholine-induced calcium response at 30 uM. On the set-up: scale not given: the % may be the effect or the level left. In kind it is functional. The method, boiled down:
as §1

The target in assay [11] is T8, Muscarinic acetylcholine receptor M2 (Homo sapiens) (UniProt P08172).
T8 sequence (whole entry): T6 sequence (P08172 whole entry)
Put plainly: Antagonist activity at human muscarinic M2 receptor assessed as minimum acetylcholine-induced calcium response at 30 uM. Type of assay: functional. On the set-up: scale not given: the % may be the effect or the level left. The method, boiled down: as §1

Assay [12] concerns the target T5, Muscarinic acetylcholine receptor M3. As to the kind of experiment: Antagonist activity at human muscarinic M3 receptor assessed as minimum acetylcholine-induced calcium response at 30 uM. In kind it is functional. Also noted: scale not given: the % may be the effect or the level left. The essentials:
as §1
Target sequence in this assay (P20309 whole entry, looked up): as the sequence (P20309 whole entry) above

Assay [13] concerns the target T9, Muscarinic acetylcholine receptor M4 (Homo sapiens) (UniProt P08173).
T9 sequence (whole entry): T3 sequence (P08173 whole entry)
Put plainly: Antagonist activity at human muscarinic M4 receptor assessed as minimum acetylcholine-induced calcium response at 30 uM. Also noted: scale not given: the % may be the effect or the level left. Type of assay: functional. The essentials: as §1

The target of assay [14] is T2, Muscarinic acetylcholine receptor M5. As to the kind of experiment: Displacement of [3H]NMS from human muscarinic M5 receptor. The essentials: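 Competition binding against [3H]-N-methylscopolamine in membranes prepared from cells expressing human M5, n=3.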

Turning to `O=S(=O)(c1cc(F)cc(F)c1)N1CCC2(CC1)OCCS2`, the inhibition in assay [1] came to 62%. Also, in assay [2] (read-out: IC50), the IC50 is > 10 µM.

As for `Cc1noc(C)c1CCc1nnc2scc(-c3ccc(Cl)cc3)n12`, in [2] (read-out: IC50), the IC50 was > 10 µM. The inhibition in assay [3] amounted to 40%.

As to `COc1ccc([C@@]23c4ccccc4C(=O)N2CCN3C(=O)c2cc(F)c(F)c(F)c2)cc1C`, the IC50 in [4] was > 30 µM; in assay [5], > 30 µM; in assay [2] (read-out: IC50), 0.246 µM; in assay [6], > 30 µM; in assay [7], > 30 µM.

Consider `Cc1c(S(=O)(=O)N2CCC3(CC2)OCCS3)cnn1C`, for which the inhibition in assay [1] was 83%. In [2] (read-out: IC50), the IC50 was > 10 µM.

Turning to `Fc1cc(F)cc(-c2nnc(Cc3nc(-c4ccc5c(c4)OCO5)no3)o2)c1`, the IC50 is > 10 µM in [4], 2.8 µM in assay [5], 5.16 µM in assay [2] (read-out: IC50) and 0.93 µM in assay [7]. The Imax in assay [1] came to 70%.

As to `Cc1noc(C)c1S(=O)(=O)N1CCC2(CC1)OCCS2`, the inhibition in assay [1] was found to be 40%. Besides, the IC50 in assay [2] (read-out: IC50) was > 10 µM.

For `Cc1nn(C)c(C)c1S(=O)(=O)N1CCC2(CC1)OCCS2`, the Activity came out at 61% in [8]; 12.6% in assay [9]; 16% in [10]; 37% in assay [11]; 55% in assay [12]; 55% in assay [13]. Further, the IC50 in assay [4] is > 10 µM; in assay [5], > 10 µM; in assay [2] (read-out: IC50), 3.86 to 6.2 µM; in assay [2] (read-out: pIC50 (converted)) it was 0.661 µM; in [6], > 10 µM; in assay [7] it was > 10 µM. In addition, the Imax in [1] lay in the range of 50 to 88%. This molecule also came in with an inhibitory constant (Ki) in assay [14] of 2.7 µM.

Take `Cc1nn(C)c(C)c1S(=O)(=O)N1CCC2(CC1)SCCS2`: the inhibition in assay [1] worked out at 86%. For the same molecule, the IC50 in assay [2] (read-out: IC50) was > 10 µM.

With `Cc1nn(C)c(C)c1S(=O)(=O)N1CCC2(CCCO2)CC1`, the inhibition in assay [1] worked out at 37%. Besides, the IC50 in [2] (read-out: IC50) was > 10 µM.

On to `O=S(=O)(c1cc(F)c(F)c(F)c1)N1CCC2(CC1)OCCS2`, for which the inhibition in assay [1] was determined as 55%. Further, the IC50 in assay [2] (read-out: IC50) was > 10 µM.

`Cn1cnc(S(=O)(=O)N2CCC3(CC2)OCCS3)c1`: the inhibition entry in [1] was “inactive”.

For `Cc1nn(C)c(C)c1S(=O)(=O)N1CCC2(CC1)OCCO2`, the inhibition in assay [1] came to 45%. In assay [2] (read-out: IC50), the IC50 was > 10 µM.

In the case of `Cc1nn(C)cc1S(=O)(=O)N1CCC2(CC1)OCCS2`, in assay [1], the inhibition result is “inactive”.

With `Cn1cc(S(=O)(=O)N2CCC3(CC2)OCCS3)cn1`, the inhibition in assay [1] turned out to be 27%. The IC50 in assay [2] (read-out: IC50) is > 10 µM.

As to `O=S(=O)(c1ccc(F)c(Cl)c1)N1CCC2(CC1)OCCS2`, the inhibition in assay [1] is 83%. Besides, the IC50 in assay [2] (read-out: IC50) was > 10 µM.

Consider `CCN(C(=O)Cn1cc(-c2ccccc2)c(N2CCOCC2)n1)c1cccc(C)c1`, for which, in assay [2] (read-out: IC50), the IC50 was > 10 µM. In addition, the inhibition in assay [3] turned out to be 40%.
